Measured values from ChEMBL document CHEMBL1772963, “Isolation and structure of homotemsirolimuses A, B, and C” (J Nat Prod, 2011).

Experiments:
LNCaP = assay: Antiproliferative activity against human LNCAP cells after 3 days by MTS assay; assay type: functional, cell-based; conditions: 72 h
Outline: (§1)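 Cells seeded in 96-well plates for 24 h, then treated with vehicle or a range of compound doses for 3 days. Viable cell density read by MTS assay. IC50 taken from plots of percent inhibition versus vehicle control.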

[1] = biological target: Serine/threonine-protein kinase mTOR (Homo sapiens, UniProt P42345); assay: Inhibition of FKBP12-independent human recombinant mTOR expressed in HEK293 cells using His6-S6K1 as a substrate by DELFIA assay; assay type: cell-based
Outline: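 Recombinant mTOR kinase activity measured with no FKBP12 present, with vehicle or a range of compound doses. IC50 derived by plotting percent inhibition relative to control.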

[2] = Antiproliferative activity against human MDA468 cells after 3 days by MTS assay; assay type: functional, cell-based; conditions: MDA-MB-468, 72 h; outline: as §1

| IC50 (LNCaP) | IC50 [1] | SMILES | IC50 [2] |
| --- | --- | --- | --- |
| 2.5 nM | 1800 nM | CC[C@@H]1CC[C@H]2C[C@H](OC)/C(C)=C/C=C/C=C/[C@@H](C)C[C@@H](C)C(=O)[C@H](OC)[C@H](O)/C(C)=C/[C@@H](C)C(=O)C[C@@H]([C@H](C)C[C@@H]3CC[C@@H](OC(=O)C(C)(CO)CO)[C@H](OC)C3)OC(=O)[C@@H]3CCCCN3C(=O)C(=O)[C@]1(O)O2 [HOMOTEMSIROLIMUS A] | 1 nM |
| 8 nM | 2100 nM | CC[C@@H]1/C=C(\C)[C@@H](O)[C@@H](OC)C(=O)[C@H](C)C[C@H](C)/C=C/C=C/C=C(\C)[C@@H](OC)C[C@@H]2CC[C@@H](C)[C@@](O)(O2)C(=O)C(=O)N2CCCC[C@H]2C(=O)O[C@H]([C@H](C)C[C@@H]2CC[C@@H](OC(=O)C(C)(CO)CO)[C@H](OC)C2)CC1=O [HOMOTEMSIROLIMUS C] | 5 nM |
| 13 nM | 2500 nM | CC[C@@H]1/C=C/C=C/C=C(\C)[C@@H](OC)C[C@@H]2CC[C@@H](C)[C@@](O)(O2)C(=O)C(=O)N2CCCC[C@H]2C(=O)O[C@H]([C@H](C)C[C@@H]2CC[C@@H](OC(=O)C(C)(CO)CO)[C@H](OC)C2)CC(=O)[C@H](C)/C=C(\C)[C@@H](O)[C@@H](OC)C(=O)[C@H](C)C1 [HOMOTEMSIROLIMUS B] | 5 nM |
| 0.5 nM | 1760 nM | CO[C@H]1C[C@@H]2CC[C@@H](C)[C@@](O)(O2)C(=O)C(=O)N2CCCC[C@H]2C(=O)O[C@H]([C@H](C)C[C@@H]2CC[C@@H](OC(=O)C(C)(CO)CO)[C@H](OC)C2)CC(=O)[C@H](C)/C=C(\C)[C@@H](O)[C@@H](OC)C(=O)[C@H](C)C[C@H](C)/C=C/C=C/C=C/1C [TEMSIROLIMUS] | 8 nM |
